Several values for one entry are separate records, joined by “and”; a condition that tells them apart may be missing. Equal entries are not always repeated.
Assays:
[1] = molecular target: T1, soybean lipoxygenase-1 (sLO-1) (Glycine max, UniProt P08170); assay: Kinetic inhibition assay of sLO-1; format: biochemical
T1 sequence (P08170 1-839): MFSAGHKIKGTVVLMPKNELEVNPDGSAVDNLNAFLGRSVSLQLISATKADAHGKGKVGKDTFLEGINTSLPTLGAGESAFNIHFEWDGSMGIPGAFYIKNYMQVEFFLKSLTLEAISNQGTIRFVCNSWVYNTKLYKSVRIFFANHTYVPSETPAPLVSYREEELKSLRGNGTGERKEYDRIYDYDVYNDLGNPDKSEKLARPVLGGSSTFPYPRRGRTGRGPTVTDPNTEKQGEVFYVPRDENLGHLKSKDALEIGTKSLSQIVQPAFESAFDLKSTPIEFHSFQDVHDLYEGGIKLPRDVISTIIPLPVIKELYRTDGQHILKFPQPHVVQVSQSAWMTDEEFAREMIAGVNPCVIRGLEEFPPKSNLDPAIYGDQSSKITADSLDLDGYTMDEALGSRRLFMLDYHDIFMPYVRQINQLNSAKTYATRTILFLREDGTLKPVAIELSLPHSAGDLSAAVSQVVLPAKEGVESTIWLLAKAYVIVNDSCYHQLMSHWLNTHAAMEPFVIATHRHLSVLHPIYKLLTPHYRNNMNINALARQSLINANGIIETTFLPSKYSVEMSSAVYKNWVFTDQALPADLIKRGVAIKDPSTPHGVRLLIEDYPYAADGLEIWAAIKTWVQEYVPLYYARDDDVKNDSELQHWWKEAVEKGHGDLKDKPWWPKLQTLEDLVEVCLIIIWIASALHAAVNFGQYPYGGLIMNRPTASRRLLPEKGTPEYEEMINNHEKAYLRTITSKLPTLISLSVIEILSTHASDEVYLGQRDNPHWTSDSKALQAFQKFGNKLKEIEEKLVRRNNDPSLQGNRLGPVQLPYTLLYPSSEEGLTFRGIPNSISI

[2] = molecular target: T2, human reticulocyte 15-lipoxygenase-1 (15-hLO-1) (Homo sapiens, UniProt P16050); assay: Kinetic inhibition assay of 15-hLO-1; format: biochemical; conditions: for Ki: Kis; for Ki / Kii: noncompetitive
T2 sequence (P16050 1-662): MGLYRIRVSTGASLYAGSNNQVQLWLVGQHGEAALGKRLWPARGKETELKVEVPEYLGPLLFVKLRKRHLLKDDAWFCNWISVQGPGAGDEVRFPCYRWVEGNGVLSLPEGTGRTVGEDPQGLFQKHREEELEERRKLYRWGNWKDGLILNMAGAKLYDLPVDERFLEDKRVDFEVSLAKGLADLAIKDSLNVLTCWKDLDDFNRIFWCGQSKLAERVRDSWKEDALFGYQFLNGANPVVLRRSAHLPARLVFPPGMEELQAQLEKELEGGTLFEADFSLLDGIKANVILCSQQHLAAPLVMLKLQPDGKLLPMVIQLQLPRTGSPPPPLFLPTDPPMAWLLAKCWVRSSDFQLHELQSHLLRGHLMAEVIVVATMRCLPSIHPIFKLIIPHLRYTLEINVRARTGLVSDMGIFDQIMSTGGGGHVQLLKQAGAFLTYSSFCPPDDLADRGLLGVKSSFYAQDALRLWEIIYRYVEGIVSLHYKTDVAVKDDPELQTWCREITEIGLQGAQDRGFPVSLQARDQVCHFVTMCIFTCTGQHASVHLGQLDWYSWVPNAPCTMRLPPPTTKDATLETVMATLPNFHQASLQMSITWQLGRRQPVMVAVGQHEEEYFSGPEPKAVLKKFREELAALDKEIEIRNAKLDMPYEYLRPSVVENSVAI

[3] = molecular target: T3, human platelet 12-lipoxygenase (12-hLO) (Homo sapiens, UniProt P18054); assay: Kinetic inhibition assay of 12-hLO; format: biochemical
T3 sequence (P18054 1-663): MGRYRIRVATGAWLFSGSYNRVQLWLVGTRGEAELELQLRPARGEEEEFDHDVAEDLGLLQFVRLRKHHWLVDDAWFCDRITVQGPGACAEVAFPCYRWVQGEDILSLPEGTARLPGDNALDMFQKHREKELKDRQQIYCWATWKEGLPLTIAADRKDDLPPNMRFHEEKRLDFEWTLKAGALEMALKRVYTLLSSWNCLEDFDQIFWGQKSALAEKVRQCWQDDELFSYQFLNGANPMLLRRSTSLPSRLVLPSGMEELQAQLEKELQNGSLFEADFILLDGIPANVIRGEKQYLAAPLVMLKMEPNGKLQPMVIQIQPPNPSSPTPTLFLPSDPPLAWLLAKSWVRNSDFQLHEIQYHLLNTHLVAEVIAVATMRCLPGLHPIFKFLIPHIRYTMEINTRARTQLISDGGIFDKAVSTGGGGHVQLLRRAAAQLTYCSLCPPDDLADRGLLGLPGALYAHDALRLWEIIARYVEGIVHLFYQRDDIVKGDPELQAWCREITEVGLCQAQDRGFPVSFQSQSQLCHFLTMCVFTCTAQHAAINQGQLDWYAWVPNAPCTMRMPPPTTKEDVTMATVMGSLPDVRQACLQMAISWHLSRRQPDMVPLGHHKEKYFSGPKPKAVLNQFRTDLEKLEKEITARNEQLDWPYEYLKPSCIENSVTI

15-hLO-1 = molecular target: T4, 15-hLO-1 (Homo sapiens, UniProt P16050); assay: HPLC analysis of product distribution, 15-hLO-1; format: biochemical; conditions: AA 15 µM, inhibitor at 5 × Ki, HEPES pH 7.5; error in parentheses
T4 sequence (P16050 1-662): T2 sequence (P16050 1-662)
Method in brief: (§1)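 Reaction was followed at 235 nm and products isolated after 15 min. Products were resolved by isocratic reverse-phase HPLC (55% A/45% B) against authentic HETE standards, with 8- and 12-HETE coeluting.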

12-hLO = molecular target: T5, 12-hLO (Homo sapiens, UniProt P18054); assay: HPLC analysis of product distribution, 12-hLO; format: biochemical; conditions: AA 15 µM, inhibitor at 5 × Ki, HEPES pH 7.5; error in parentheses
T5 sequence (P18054 1-663): T3 sequence (P18054 1-663)
Method in brief: as §1

sLO-1 [4] = molecular target: T6, sLO-1 (Glycine max, UniProt P08170); assay: HPLC analysis of product regioselectivity, sLO-1; format: biochemical, soybean; conditions: exclusive product 13-HPODE, no 9-HPODE, with and without inhibitor
T6 sequence (P08170 1-839): T1 sequence (P08170 1-839)

sLO-1 [5] = molecular target: T6, sLO-1; assay: Incubation of thiaLAs with sLO-1 as possible substrates; format: biochemical, soybean; conditions: over the course of one hour
sLO-1 [6] = molecular target: T6, sLO-1; assay: Consumption of the inhibitor under turnover conditions with 13-HPODE; format: biochemical, soybean; conditions: enzyme, AA and 13-HPODE, 1 hour, HPLC
[7] = substrate: CCCCC/C=C\C/C=C\C/C=C\C/C=C\CCCC(=O)O; assay: Kinetic inhibition assay of sLO-1; format: biochemical, soybean
[8] = Ki (competitive inhibition), substrate linoleic acid, pH 10.0
[9] = substrate linoleic acid, pH 10.0
[10] = substrate LA, pH 7.5, 13-HPODE activator

CCCCC/C=C\S/C=C\CCCCCCCC(=O)O [Compound 11-thiaLA, 11-Thialinoleic acid]
Ki [1, 8]: 22 µM
Ki ([1]; Kis, substrate arachidonic acid, pH 7.5, 13-HPODE activator, noncompetitive): 45.6 ± 11.1 µM
Ki ([1]; Kis, substrate arachidonic acid, pH 10.0, 13-HPODE activator, noncompetitive): 48.5 µM and 48 µM
Mode of inhibition in the presence of activator ([1]; oxidation of LA, 13-HPODE present): competitive inhibition
Mode of inhibition ([1]; substrate AA, pH 10.0 and pH 7.5, 13-HPODE activator): noncompetitive inhibition
Kii ([1]; substrate arachidonic acid, pH 7.5, 13-HPODE activator, noncompetitive): 38.2 ± 5.4 µM
Kii ([1]; substrate arachidonic acid, pH 10.0, 13-HPODE activator, noncompetitive): 36.0 ± 4.0 µM
Mode of inhibition [1, 9]: competitive inhibition
Mode of inhibition ([2]; AA as substrate): noncompetitive inhibitor
Ki ([2]; substrate AA, 13-HPODE activator): 11.4 µM
Ki [2, 10]: 20.1 µM
Kii ([2]; substrate AA, 13-HPODE activator, listed as 11-ThiaLA): 18.1 ± 2.0 µM
Kii ([2]; substrate AA, 13-HPODE activator, listed as 11-Thialinoleic acid): 18.1 µM
Kii [2, 10]: 20.0 ± 1.4 µM
Mode of inhibition ([2]; with respect to LA): noncompetitive inhibitor
Ki [3]: 2.5 µM
Mode of inhibition ([3]; AA as substrate): competitive inhibitor
Ki for 12-hLO smaller than for sLO-1 (LA) ([3]; compared with Ki for oxidation of LA by sLO-1): approximately 10 fold
Mode of inhibition in the presence of activator ([3]; oxidation of AA, 13-HPODE (16 µM) present): competitive inhibition
8-/12-HETE (%) (15-hLO-1): 16 (3) %
11-HETE (%) (15-hLO-1): 5 (1) %
15-HETE (%) (15-hLO-1): 79 (3) %
8-/12-HETE (%) (12-hLO): 93 (1) %
11-HETE (%) (12-hLO): 2 (1) %
15-HETE (%) (12-hLO): 5 (1) %
Effect on product regioselectivity of sLO-1 (sLO-1 [4]): did not affect the product regioselectivity
Activity as substrate on incubation with sLO-1 (sLO-1 [5]): did not result in any appreciable activity
Conversion of the inhibitor under turnover conditions (sLO-1 [6]): no discernable conversion

CCCCS/C=C\C/C=C\CCCCCCCC(=O)O [Compound 14-thiaLA, 14-Thialinoleic acid]
Ki [1, 8]: 35 µM
Mode of inhibition [1, 9]: competitive inhibition
Substrate or inhibitor behaviour with 12-hLO ([3]; AA as substrate): neither a substrate nor an inhibitor
Activity as substrate on incubation with sLO-1 (sLO-1 [5]): did not result in any appreciable activity
Conversion of the inhibitor under turnover conditions (sLO-1 [6]): oxidized to a small extent

CCCCC/C=C\C/C=C\CCCCCCCC(=O)O [LA, linoleic acid, reference compound]
Km ([1]; read-out: Km for linoleic acid with sLO-1, pH 10.0): 28 ± 5 µM
Km ([2]; read-out: Km with 15-hLO-1, substrate itself, 13-HPODE activator): 6.2 ± 0.9 µM

B1: soybean lipoxygenase-1 (sLO-1) (Glycine max) (protein)
chain: T1 sequence (P08170 1-839)
Km ([7]; other: pH 7.5, 13-HPODE activator, pH 7.5): 31.7 ± 3.5 µM
Km ([7]; other: pH 10.0, 13-HPODE activator, pH 10.0): 15.1 ± 1.5 µM

— paper PMC2883171 (Organic & biomolecular chemistry, 2008)
